The term inhibition denotes the relative decrease from the control value, in per cent.

Calls of active or inactive are those of the source.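 How the source made its calls, unless noted: active means visually confirmed hit in the image check and inhibition above 20%; inconclusive means visually confirmed hit but inhibition not above 20%; inactive means no visual hit in the image check.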

Experiment [1] can be described thus: inhibitors of TNFa-induced NFkB p65 translocation, primary screen, imaging, HUVEC, MLSMR starter and 10KST1 sets (AID 438;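 active means inhibition above 20% together with a positive visual image hit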;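 further: compound added about 3h40 before a 20 min TNFalpha stimulation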;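 on inhibition: signal is the nuclear over cytoplasmic p65 intensity ratio per well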). The settings on record: HUVEC TNFa-induced p65 nuclear translocation; cell count: measured here: nuclei count (cytotoxicity indicator), at 2.08 µM; inhibition: at 2 µM, stronger effect = higher value, 0% TNFa-plus-vehicle, 100% no-TNFa wells.
Experiment [2] in a line: inhibitors of mutant huntingtin aggregation, primary screen, imaging, exon1htt(103Q)mCFP cells, high-content imaging (AID 483;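 active means visual image review flags a hit and inhibition of aggregation exceeds 20%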;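 further: compound exposure lasted 3 days before fixation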;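 on nuclei count: percent of the per-plate median nuclei count of sample wells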). Particulars: exon1htt(103Q)mCFP cell line, aggregate imaging, at 2 µM; inhibition of aggregation: stronger effect = higher value; nuclei count: measured here: cell count, toxicity.
A short description of experiment [3]: inhibitors of E-selectin induction by TNFa, primary screen, imaging, HUVEC, immunofluorescence, MLSMR starter and 10KST1 sets (AID 487).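 On inhibition: signal is fraction of cell area covered by stained E-selectin grains.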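 On nuclei count: 100% = median nuclei count of all wells on the same plate.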 Particulars: HUVEC TNFalpha-induced E-selectin immunofluorescence imaging, at 2 µM; inhibition: stronger effect = higher value; nuclei count: measured here: cell number, toxicity.
Experiment [4] deals with Voltage-gated potassium channel subunit beta-2 (Rattus norvegicus) (UniProt P62483). Nature of the experiment: KvBeta enzyme negative modulators, primary screen, biochemical, NADPH fluorescence (AID 622;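 active means fluorescence slope higher than the sample average by over 3 SD, cut at about -0.22 in these data, passing the limit was not always enough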;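 further: slope of raw intensity against log time taken from 70 to 1610 s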). Particulars: recombinant KvBeta, 4-cyanobenzaldehyde reduction, at 10 µM, stronger effect = higher value.
Chain of Voltage-gated potassium channel subunit beta-2 (Rattus norvegicus) (P62483 whole entry, looked up): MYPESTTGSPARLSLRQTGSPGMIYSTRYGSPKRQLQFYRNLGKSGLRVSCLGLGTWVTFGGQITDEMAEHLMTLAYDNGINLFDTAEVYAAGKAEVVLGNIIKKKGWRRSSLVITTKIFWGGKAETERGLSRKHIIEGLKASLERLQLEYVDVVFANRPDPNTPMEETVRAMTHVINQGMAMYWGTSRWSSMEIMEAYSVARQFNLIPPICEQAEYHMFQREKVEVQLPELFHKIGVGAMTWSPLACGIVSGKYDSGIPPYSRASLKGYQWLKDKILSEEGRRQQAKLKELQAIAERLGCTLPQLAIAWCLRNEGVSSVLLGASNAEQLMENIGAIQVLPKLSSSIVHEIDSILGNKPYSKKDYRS
For experiment [5] the target is unchanged. Nature of the experiment: KvBeta positive modulators, primary screen, biochemical, NADPH fluorescence (AID 623;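 active means NADPH fluorescence slope more negative than the mean of all samples by about 3 SD, 99.7% confidence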;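 further: fluorescence intensity change per second fitted from 20 to 320 s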). The settings on record: Recombinant KvBeta, NADPH fluorescence decrease slope, 10 min; at 10 µM; stronger effect = lower value.
The target of experiment [6] is Muscarinic acetylcholine receptor M4 (Homo sapiens) (UniProt P08173). Nature of the experiment: compounds altering M4/GIRK thallium flux, either direction, primary screen, M4 allosteric agonist project, cell-based, HEK293 M4/GIRK, BTC-AM (AID 625;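 active means fluorescence slope after compound addition differing from the mean of all tested samples at 99.7% confidence, mostly higher but some lower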;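 further: thallium influx through GIRK channels coupled to M4 in HEK293 cells with BTC-AM dye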). Particulars: at 10 µM, actives lie on both sides. The method in brief: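 Assay system: HEK293 cells with M4 receptor and GIRK channels / Controls: carbachol and DMSO controls / Schedule: 1 h dye loading, 2 min kinetic read / Technique: kinetic fluorescence with BTC-AM dye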
Chain of Muscarinic acetylcholine receptor M4 (Homo sapiens) (P08173 whole entry, looked up): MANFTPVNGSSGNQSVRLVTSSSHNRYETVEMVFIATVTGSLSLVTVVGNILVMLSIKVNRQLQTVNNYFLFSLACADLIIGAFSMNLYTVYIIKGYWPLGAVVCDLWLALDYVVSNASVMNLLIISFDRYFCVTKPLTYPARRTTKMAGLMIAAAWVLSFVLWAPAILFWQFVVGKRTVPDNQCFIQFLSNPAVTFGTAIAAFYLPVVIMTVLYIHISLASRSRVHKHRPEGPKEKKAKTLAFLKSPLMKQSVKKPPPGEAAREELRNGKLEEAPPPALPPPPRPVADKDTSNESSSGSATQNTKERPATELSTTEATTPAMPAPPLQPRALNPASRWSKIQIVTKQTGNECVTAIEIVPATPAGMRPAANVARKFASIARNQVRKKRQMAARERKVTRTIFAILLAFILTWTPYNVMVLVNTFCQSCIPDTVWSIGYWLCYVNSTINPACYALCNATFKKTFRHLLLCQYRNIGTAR

Experiment [7] is described as follows: inhibitors of Sendai virus-induced IRF3 signaling, primary screen, TLR/RLR signaling modifier project, cell-based, Sendai virus stimulus, luciferase, 10K MLSCN set (AID 602276;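 active means inhibition at or above 50% at 10 µM; inactive means inhibition below 50%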;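 further: firefly luciferase from ISG56 promoter only with Renilla not read in this screen; 0% = Sendai virus plus DMSO and 100% = medium plus DMSO without virus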). Particulars: HEK293 RL24 IRF3 luciferase reporter, at 10 µM, stronger effect = higher value. In general terms: Reporter assays use an easily measured gene product as a stand-in for the process of interest.

The nature of experiment [8]: inhibitors of poly I:C-induced TLR3 signaling, primary screen, cell-based, poly I:C stimulus, luciferase, 10K MLSCN set (AID 602277;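 active means inhibition of the reporter signal at or above 50%; inactive means inhibition below 50%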). The settings on record: HEK293-TLR3 RL24 IRF3 luciferase reporter, at 10 µM, stronger effect = higher value.

Turning to `Cc1cc2nc3c(nc2cc1C)C1(C(=O)O)CCC3(C)C1(C)C` (centres undefined), the cell count in experiment [1] was determined as 376. Moreover, the inhibition was -12.3% (inactive) in experiment [1], -109% (inactive) in experiment [3], 13.5% (inactive) in experiment [7] and 15.6% (inactive) in experiment [8]. Also, the inhibition of aggregation in experiment [2] was -4.4% (inactive). Further, the nuclei count in experiment [2] is 95%; in experiment [3], 101%. The fluorescence slope in experiment [4] is -0.547 (inactive); in experiment [6], 0.00318 (inactive). Further, in experiment [5], the NADPH fluorescence slope is -0.000111 (inactive).

Take `COC(=O)c1c(N)n(-c2cc(OC)cc(OC)c2)c2nc3ccccc3nc12`: the cell count in experiment [1] was 700. Moreover, the inhibition in experiment [1] was 9.4% (inactive); in experiment [3], 28.6% (inactive); in experiment [7] it was 2.96% (inactive); in experiment [8] it was -6.82% (inactive). Further, the inhibition of aggregation in experiment [2] was 2.3% (inactive). Besides, the values for the nuclei count in experiment [2] and in experiment [3] were 84.9% and 80%, respectively. Further, the fluorescence slope in experiment [4] was -0.0659 (inactive); in experiment [6] it was 0.00491 (inactive). Moreover, in experiment [5], the NADPH fluorescence slope was -2.3e-05 (inactive).

As for `Cc1nnc2sc(-c3cccc(NC(=O)c4cccnc4)c3)nn12`, the cell count in experiment [1] is 295. Besides, the inhibition in experiment [1] is -6% (inactive); in experiment [3] it was -54% (inactive); in experiment [7] it was -21% (inactive); in experiment [8] it was -15.6% (inactive). In addition, in experiment [2], the inhibition of aggregation was 5% (inactive). Moreover, the nuclei count in experiment [2] was 89.2%; in experiment [3], 108%. Also, the fluorescence slope in experiment [4] is -0.346 (inactive); in experiment [6], 0.006 (inactive). Moreover, the NADPH fluorescence slope in experiment [5] is 1.1e-05 (inactive).

For the molecule `Cc1cccn2c(=O)c3cc(C#N)c(=NC(=O)c4ccncc4)n(Cc4ccco4)c3nc12`, the cell count in experiment [1] came out at 386. The inhibition is -1% (inactive) in experiment [1], -36.9% (inactive) in experiment [3], 10.3% (inactive) in experiment [7] and 19.4% (inactive) in experiment [8]. Also, the inhibition of aggregation in experiment [2] was 5% (inactive). Also, the nuclei count was found to be 99.9% in experiment [2] and 114% in experiment [3]. Further, the values for the fluorescence slope in experiment [4] and in experiment [6] were -0.535 (inactive) and 0.00818 (inactive), respectively. The NADPH fluorescence slope in experiment [5] is -1.2e-05 (inactive).

Consider `S=c1[nH]c2ccc(Cl)cc2[nH]1`, for which the cell count in experiment [1] is 457. Further, the inhibition in experiment [1] is -3.8% (inactive); in experiment [3], -78.7% (inactive); in experiment [7], 21.3% (inactive); in experiment [8], 33.3% (inactive). In addition, in experiment [2], the inhibition of aggregation is -4% (inactive). Moreover, the nuclei count in experiment [2] worked out at 91.1%; in experiment [3] it was 110%. The fluorescence slope in experiment [4] is -0.449 (inactive); in experiment [6], 0.00564 (inactive). For the same molecule, the NADPH fluorescence slope in experiment [5] is -3.7e-05 (inactive).

For `CC(=O)OCC(=O)c1ccc2ccn(C(C)=O)c2c1`, the cell count in experiment [1] was found to be 544. Further, the inhibition is 1.6% (inactive) in experiment [1], -19.1% (inactive) in experiment [3], 4.56% (inactive) in experiment [7] and -8.58% (inactive) in experiment [8]. In experiment [2], the inhibition of aggregation is -17.9% (inactive). The nuclei count in experiment [2] was 102%; in experiment [3] it was 95.5%. Further, the results for the fluorescence slope in experiment [4] and in experiment [6] were -0.258 (inactive) and 0.00624 (inactive), respectively. The NADPH fluorescence slope in experiment [5] was -1.1e-05 (inactive).

In the case of `ON=C1/C(=N\O)CC2(C/C1=N/O)OCCO2`, in experiment [1], the cell count is 408. The inhibition in experiment [1] was 2.2% (inactive); in experiment [3], 7.1% (inactive); in experiment [7], 17% (inactive); in experiment [8], 4.87% (inactive). In addition, the inhibition of aggregation in experiment [2] is 22.4% (inactive). The nuclei count was determined as 69.5% in experiment [2] and 89.7% in experiment [3]. Besides, the fluorescence slope in experiment [4] was -0.532 (inactive); in experiment [6] it was 0.00423 (inactive). Moreover, the NADPH fluorescence slope in experiment [5] is -3.5e-05 (inactive).

`CCC(C)(C)NC(=O)C(OC(=O)c1ccco1)c1ccccc1OC` (centres undefined): the cell count in experiment [1] worked out at 610. In addition, the inhibition in experiment [1] is -6.2% (inactive); in experiment [3] it was -4.1% (inactive); in experiment [7] it was 0.26% (inactive); in experiment [8], 8.58% (inactive). Also, in experiment [2], the inhibition of aggregation was 11% (inactive). Further, the nuclei count in experiment [2] turned out to be 87.5%; in experiment [3], 107%. Further, the fluorescence slope in experiment [4] is -0.248 (inactive); in experiment [6], 0.00739 (inactive). The NADPH fluorescence slope in experiment [5] was 3.7e-06 (inactive).

As for `COc1ccc(OC)c(NC(=O)CCN2CCN(c3ccccc3F)CC2)c1`, the cell count in experiment [1] amounted to 529. The inhibition in experiment [1] is 10.1% (inactive); in experiment [3], -63.8% (inactive); in experiment [7], 1.17% (inactive); in experiment [8], 0.616% (inactive). For the same molecule, the inhibition of aggregation in experiment [2] was 10.6% (inactive). Moreover, the nuclei count amounted to 81.2% in experiment [2] and 101% in experiment [3]. The fluorescence slope in experiment [4] is -0.54 (inactive); in experiment [6], 0.00417 (inactive). For the same molecule, in experiment [5], the NADPH fluorescence slope was -3.3e-05 (inactive).

Take `O=C(O)CCc1ccc(-c2cccs2)n1CCC(=O)O`: the cell count in experiment [1] worked out at 828. The inhibition is -2.7% (inactive) in experiment [1], -43% (inactive) in experiment [3], 14.7% (inactive) in experiment [7] and 20.5% (inactive) in experiment [8]. The inhibition of aggregation in experiment [2] was -3.1% (inactive). Further, the nuclei count was determined as 95.6% in experiment [2] and 116% in experiment [3]. Also, the fluorescence slope was -0.55 (inactive) in experiment [4] and 0.00465 (inactive) in experiment [6]. Besides, the NADPH fluorescence slope in experiment [5] was -5.2e-05 (inactive).

Consider `CC(=O)N1C(=O)C2(Nc3ccccc3N2)c2ccccc21`, for which the cell count in experiment [1] was 406. Besides, the inhibition in experiment [1] was -4.3% (inactive); in experiment [3] it was 20.6% (inactive); in experiment [7], -8.46% (inactive); in experiment [8], 9.54% (inactive). Moreover, the inhibition of aggregation in experiment [2] was 6.4% (inactive). Moreover, the nuclei count in experiment [2] and in experiment [3] was 108% each time. The figures for the fluorescence slope in experiment [4] and in experiment [6] were -0.283 (inactive) and 0.00603 (inactive), respectively. Besides, the NADPH fluorescence slope in experiment [5] is -1.3e-05 (inactive).

Consider `O=S1(=O)C=CC(Nc2cccc(Cl)c2)C1` (centres undefined), for which, in experiment [1], the cell count was found to be 682. The inhibition was -1% (inactive) in experiment [1], -7.5% (inactive) in experiment [3], 22.9% (inactive) in experiment [7] and 30.3% (inactive) in experiment [8]. Moreover, the inhibition of aggregation in experiment [2] was -6.1% (inactive). Moreover, the nuclei count in experiment [2] is 97.2%; in experiment [3], 98.1%. The fluorescence slope in experiment [4] is -0.447 (inactive); in experiment [6] it was 0.0065 (inactive). Moreover, the NADPH fluorescence slope in experiment [5] is -6.1e-05 (inactive).

For the molecule `COC(=O)c1cnn2c(C(F)(F)F)cc(-c3ccco3)nc12`, the cell count in experiment [1] amounted to 246. In addition, the inhibition was 0.2% (inactive) in experiment [1], 42.4% (inactive) in experiment [3], 8.92% (inactive) in experiment [7] and 9.22% (inactive) in experiment [8]. The inhibition of aggregation in experiment [2] is 38.2% (inactive). Further, the nuclei count in experiment [2] was 75.8%; in experiment [3], 72.5%. The fluorescence slope is -0.276 (inactive) in experiment [4] and 0.00336 (inactive) in experiment [6]. Besides, the NADPH fluorescence slope in experiment [5] is -8.1e-06 (inactive).

As to `CCC1(C)Cc2c(C#N)c(N)n(-c3ccccc3)c(=O)c2CO1` (centres undefined), the cell count in experiment [1] was found to be 531. The inhibition in experiment [1] is -8.6% (inactive); in experiment [3] it was -59.9% (inactive); in experiment [7] it was -3.47% (inactive); in experiment [8] it was 5.33% (inactive). Moreover, the inhibition of aggregation in experiment [2] is 13.9% (inactive). The nuclei count is 100% in experiment [2] and 93.4% in experiment [3]. The fluorescence slope in experiment [4] is -0.622 (inactive); in experiment [6], 0.00509 (inactive). For the same molecule, in experiment [5], the NADPH fluorescence slope is 6.4e-05 (inactive).

Values taken from PubChem BioAssay.
